# From ChEMBL document CHEMBL1152410, “Cytotoxic pentacyclic triterpenoids from Combretum sundaicum and Lantana camara as inhibitors of Bcl-xL/BakBH3 domain peptide interaction” (J Nat Prod, 2009)
# Assays:
# HCT-116 = test: Cytotoxicity against human HCT116 cells; type: functional, cell-based
# How it was run: (§1)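 Cell growth-inhibition assay run by a previously published procedure, with Taxotere as the reference compound.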
# KB = test: Cytotoxicity against human KB cells; type: functional, cell-based; how it was run: as §1
# MCF7 = test: Cytotoxicity against human MCF7 cells; type: functional, cell-based; how it was run: as §1
# Bcl-2-like protein 1 = Bcl-2-like protein 1 (Homo sapiens, UniProt Q07817); test: Binding affinity to Bcl-xL by fluorescein-labeled Bak-BH3 peptide competition binding assay
# Chain of Bcl-2-like protein 1 (Q07817 whole entry): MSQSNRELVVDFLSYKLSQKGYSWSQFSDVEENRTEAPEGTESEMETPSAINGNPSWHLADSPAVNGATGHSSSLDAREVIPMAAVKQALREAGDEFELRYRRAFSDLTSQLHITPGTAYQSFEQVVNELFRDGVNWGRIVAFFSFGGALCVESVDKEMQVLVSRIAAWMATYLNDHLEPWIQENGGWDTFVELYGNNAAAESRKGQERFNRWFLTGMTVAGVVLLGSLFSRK
# How it was run: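 Fluorescence polarization displacement: test compound competes with fluorescein-labeled Bak BH3-domain peptide for binding to Bcl-xL. Ki is derived as the dissociation constant at equilibrium against this reference ligand. Unlabeled Bak(BH3) peptide and a substituted terphenyl derivative serve as positive controls. Runs are done in duplicate.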
# L1210 = test: Cytotoxicity against mouse L1210 cells; type: functional, cell-based; how it was run: as §1
Structure (SMILES),IC50 (HCT-116),IC50 (KB),IC50 (MCF7),Ki (Bcl-2-like protein 1),IC50 (L1210)
COC(=O)[C@]1(C)CC[C@]2(C)CC[C@]3(C)C(=CC[C@@H]4[C@@]5(C)[C@@H](O)C[C@H](O)[C@@](C)(COC(C)=O)[C@@H]5CC[C@]43C)[C@H]2C1,1.7 µM,2.9 µM,4.6 µM,> 100 µM,–
COC(=O)[C@]1(C)CC[C@]2(C)CC[C@]3(C)C(=CC[C@@H]4[C@@]5(C)[C@@H](O[C@@H]6O[C@@H](C)[C@H](O)[C@@H](O)[C@H]6O)C[C@H](OC(C)=O)[C@@](C)(COC(C)=O)[C@@H]5CC[C@]43C)[C@H]2C1,0.3 µM,0.9 µM,0.6 µM,> 100 µM,–
CC(=O)OC[C@]1(C)[C@@H](OC(C)=O)C[C@H](O)[C@]2(C)[C@H]3CC=C4[C@H]5C[C@](C)(C(=O)O)CC[C@]5(C)CC[C@@]4(C)[C@]3(C)CC[C@@H]12,4.7 µM,5.4 µM,6 µM,17.8 µM,–
COC(=O)[C@]1(C)CC[C@]2(C)CC[C@]3(C)C(=CC[C@@H]4[C@@]5(C)[C@@H](O[C@@H]6O[C@@H](C)[C@H](O)[C@@H](O)[C@H]6O)C[C@H](O)[C@@](C)(COC(C)=O)[C@@H]5CC[C@]43C)[C@H]2C1,0.4 µM,0.7 µM,0.5 µM,> 100 µM,–
C/C=C(/C)C(=O)O[C@@H]1CC(C)(C)C[C@H]2C3=CC[C@@H]4[C@@]5(C)CCC(=O)C(C)(C)[C@@H]5CC[C@@]4(C)[C@]3(C)CC[C@@]12C(=O)O [LANTADENE A],41.8 µM,15.8 µM,44.7 µM,> 100 µM,16.3 µM
CC(C)=CC(=O)O[C@@H]1CC(C)(C)C[C@@H]2C3=CC[C@@H]4[C@@]5(C)CCC(=O)C(C)(C)[C@@H]5CC[C@@]4(C)[C@]3(C)CC[C@]21C(=O)O [LANTADENE B],11.4 µM,25.3 µM,44 µM,> 100 µM,16.1 µM
CC(C)=CC(=O)O[C@@H]1CC(C)(C)C[C@@H]2C3=CC[C@@H]4[C@@]5(C)CCC(=O)[C@](C)(CO)[C@@H]5CC[C@@]4(C)[C@]3(C)CC[C@]21C(=O)O,11.4 µM,35.5 µM,42.5 µM,5.3 µM,12.3 µM
CC(=O)O[C@@]12CO[C@@H]1C[C@H](O)[C@@]1(C)C(=O)[C@H](O)C3=C(C)[C@@H](OC(=O)[C@H](O)[C@@H](NC(=O)OC(C)(C)C)c4ccccc4)C[C@@](O)([C@@H](OC(=O)c4ccccc4)[C@H]21)C3(C)C [DOCETAXEL],0.0012 µM,0.00015 µM,0.0007 µM,–,–
C/C=C(/C)C(=O)O[C@@H]1CC(C)(C)C[C@@H]2C3=CC[C@@H]4[C@@]5(C)CCC(=O)[C@](C)(CO)[C@@H]5CC[C@@]4(C)[C@]3(C)CC[C@]21C(=O)O [ICTEROGENIN],5.8 µM,15 µM,11.3 µM,7.6 µM,6.8 µM
CC(=O)OC[C@]1(C)[C@@H](OC(C)=O)C[C@H](O[C@@H]2O[C@@H](C)[C@H](O)[C@@H](O)[C@H]2O)[C@]2(C)[C@H]3CC=C4[C@H]5C[C@](C)(C(=O)O)CC[C@]5(C)CC[C@@]4(C)[C@]3(C)CC[C@@H]12,8 µM,8.2 µM,10.5 µM,7.2 µM,–
